In ChEMBL document CHEMBL3860034, “Development of Potent and Selective S. aureus Sortase A Inhibitors Based on Peptide Macrocycles” (ACS Med Chem Lett, 2016):
Calls of active or inactive are those of the source. The calls are words filed in the database; no cut-off is given here. *1 amine or outer side, *2 acyl side, *3 side chain or, on linkers, in order; H or OH if unused. Where a SMILES comes first, the peptide text is derived from it. Bridges are numbered along the chain shown (N, C = ends). TBMB = c1c(C[*:1])cc(C[*:3])cc1C[*:2]

Key:
Sortase A [1] = molecular target: T1, Sortase A (Staphylococcus aureus, UniProt Q9S446); assay: Inhibition of Staphylococcus aureus His6-biotinylated SrtA expressed in Escherichia coli XL1-blue using Dabcyl-LPETG-Edans as substrate assessed as residual activity by fluorescence assay
T1 sequence (Q9S446 whole entry): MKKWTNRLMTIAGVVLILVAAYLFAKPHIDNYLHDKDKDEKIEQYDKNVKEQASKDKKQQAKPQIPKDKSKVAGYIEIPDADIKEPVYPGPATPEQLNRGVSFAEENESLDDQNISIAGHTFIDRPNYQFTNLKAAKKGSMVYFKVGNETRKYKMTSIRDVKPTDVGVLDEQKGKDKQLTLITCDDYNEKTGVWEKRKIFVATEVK
Procedure, shortened: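 (His)6-SrtA26−206 from E. coli XL1-blue, purified by Ni affinity and gel filtration. Enzyme at 2.5 μM incubated with varied peptide concentrations (up to 300 μM). Residual activity measured with 20 μM Dabcyl-LPETG-Edans and 200 μM triglycine in 50 mM Tris-Cl pH 7.4, 150 mM NaCl, 5 mM CaCl2, 0.1% BSA, 37 °C. Fluorescence read at ex 350/em 480 nm. Ki from Supporting Information equations; at least three measurements.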

Sortase A [2] = molecular target: T1, Sortase A; assay: Binding affinity to Staphylococcus aureus His6-biotinylated SrtA expressed in Escherichia coli XL1-blue using fluorescein-tagged compound after 15 mins by fluorescence polarization
Procedure, shortened: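 Serial dilutions of SrtA mixed with 200 nM fluorescein-labeled bicyclic peptide in 50 mM Tris-Cl pH 7.4, 150 mM NaCl, 5 mM CaCl2; 15 min at room temperature. Fluorescence polarization read at 485 nm excitation / 535 nm emission. Kd obtained by nonlinear regression of polarization against total SrtA concentration.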

[3] = molecular target: Urokinase-type plasminogen activator (Homo sapiens, UniProt P00749); assay: Inhibition of human uPA using fluorogenic Z-Gly-Gly-Arg-AMC as substrate
[4] = Inhibition of recombinant Staphylococcus aureus SrtA N24 deletion mutant by using abz-LPATG-dnp as substrate
Staphylococcus aureus = assay: Induction of Fluo-GSLPETGGS substrate transfer to cell wall of SrtA knockout Staphylococcus aureus SKM12 at 1 mM after 24 hrs by fluorescence assay; type: functional
Sortase A [5] = molecular target: T1, Sortase A; assay: (§1) Inhibition of SrtA-mediated incorporation of Fluo-GSLPETGGS substrate to cell wall of Staphylococcus aureus Newman after 24 hrs by fluorescence assay; set-up: species or system Staphylococcus aureus subsp. aureus str. Newman
[6] = molecular target: T2, Sortase A (Staphylococcus aureus) (UniProt Q9S446); assay: as §1; conditions: Staphylococcus aureus subsp. aureus str. Newman
T2 sequence (whole entry): T1 sequence (Q9S446 whole entry)

CC(C)C[C@@H]1NC(=O)[C@H](CCC(N)=O)NC(=O)[C@@H]2CCCN2C(=O)[C@@H](NC(=O)[C@H](C)N)CSCc2cc3cc(c2)CSC[C@H](NC(=O)[C@@H]2CCCN2C(=O)[C@@H]2CCCN2C1=O)C(=O)N[C@@H](CCCNC(=N)N)NC(=O)[C@H](C(C)C)NC(=O)[C@H](CO)C(=O)N[C@H](C(=O)NCC(N)=O)CSC3 gave a Ki (Sortase A [1]) of 4.3 µM and a Kd (Sortase A [2]) of 8.8 µM.

With CC(C)[C@@H]1NC(=O)[C@H](CCC(=O)O)NC(=O)[C@H](Cc2ccc(O)cc2)NC(=O)[C@H](CCCNC(=N)N)NC(=O)[C@@H](CO)NC(=O)[C@H](NC(=O)[C@H](C)N)CSCc2cc3cc(c2)CSC[C@@H](C(=O)NCC(N)=O)NC(=O)[C@@H](C)NC(=O)[C@H](CO)NC(=O)CNC(=O)[C@H](CCCNC(=N)N)NC(=O)CNC(=O)[C@H](CCCNC(=N)N)NC(=O)[C@H](CSC3)NC(=O)[C@H](CC(=O)O)NC1=O the Ki [3] was 0.053 µM.

O=S(=O)(O)c1cccc(-c2nn3c(-c4ccncc4)nnc3s2)c1 showed an IC50 [4] of 9.3 µM.

CC(C)C[C@@H]1NC(=O)[C@H](CCC(N)=O)NC(=O)[C@@H]2CCCN2C(=O)[C@@H]2CSCc3cc(cc(c3)CSC[C@@H](C(=O)NCC(N)=O)NC(=O)[C@@H]3CCCN3C(=O)[C@@H]3CCCN3C1=O)CSC[C@H](NC(=O)[C@H](C)N)C(=O)N[C@@H]([C@@H](C)O)C(=O)N[C@@H](CCC(N)=O)C(=O)N[C@@H](CCCNC(=N)N)C(=O)N2 (H-ACTQRCPQLPPCG-NH2; linker 2-6-12 via TBMB) showed a Ki (Sortase A [1]) of 2.4 µM and a Kd (Sortase A [2]) of 1.5 µM.

In the case of CC(C)C[C@@H]1NC(=O)[C@H](CCC(N)=O)NC(=O)[C@@H]2CCCN2C(=O)[C@@H]2CSCc3cc(cc(c3)CSC[C@@H](C(=O)NCC(=O)O)NC(=O)[C@@H]3CCCN3C(=O)[C@@H]3CCCN3C1=O)CSC[C@H](NC(=O)[C@H](C)N)C(=O)N[C@@H](Cc1c[nH]cn1)C(=O)N[C@@H](CO)C(=O)N[C@@H](CCCNC(=N)N)C(=O)N2 (H-ACHSRCPQLPPCG-OH; linker 2-6-12 via TBMB), the Ki (Sortase A [1]) is reported as 1.1 µM, the Activity (Staphylococcus aureus) is reported as “Active” and the IC50 (Sortase A [5]) is reported as 167 µM. The inhibition [6] was “Dose-dependent effect”.
